Results collected from several papers.
Target: Eukaryotic translation initiation factor 2-alpha kinase 1 (EIF2AK1, Homo sapiens, UniProt Q9BQI3)

O=C(c1ccc(Nc2nccc(-c3cc4ccccc4s3)n2)cc1)N1CCC(N2CCCC2)CC1 — remaining binding (binding; competition with immobilised ligand; 1 µM): 100%
CS(=O)(=O)c1cc(C2(NC(=O)c3cncc4c3cnn4-c3ccc(F)cc3)CC2)ccn1 — remaining binding (cell-free assay; competition with immobilised ligand; 1 µM): 73%
F[C@@H]1CCN(c2nccc(-c3cnn4ncccc34)n2)C1 — remaining binding (binding; 1 µM): 100%
COc1ncc2cc3ccccc3nc2c1C#N — remaining binding (cell-free assay; competition with immobilised ligand; 5 µM): 100%
COc1cnc(Nc2cccc(S(N)(=O)=O)c2)nc1N1CCN(c2ccccc2)CC1 — remaining binding (binding; competition with immobilised ligand; 1 µM): 100%
C[C@H]1CCN(c2nccc(-c3cnn4ncccc34)n2)C1 — remaining binding (binding; 1 µM): 73%
O=C(NCC1CCOCC1)c1n[nH]cc1NC(=O)c1c(F)cccc1F — remaining binding (binding; competition with immobilised ligand; 1 µM): 87%
O=C(NCCCN1CCOCC1)c1ccc(Nc2ncc(Cl)c(-c3ccc(Cl)s3)n2)cc1 — remaining binding (binding; competition with immobilised ligand; 1 µM): 97%
FC(F)(F)c1ccc2c(c1)nc(-c1cccnc1)n2C1CC1 — remaining binding (cell-free assay; competition with immobilised ligand; 1 µM): 100%
FC(F)(F)Oc1cccc(-c2cnc3ccc(-c4ccncc4)nn23)c1 — remaining binding (cell-free assay; competition with immobilised ligand; 5 µM): 88%
CO[C@@H](C)c1c(Nc2ccc([C@H](N(C)C(=O)C3CCS(=O)(=O)CC3)C(F)(F)F)cc2)cnc2cc(Cl)nn12 — remaining binding (cell-free assay; competition with immobilised ligand; 1 µM): 100%
N[C@H]1CCN(c2nccc(-c3cnn4ncccc34)n2)C1 — remaining binding (binding; 1 µM): 78%
CS(=O)(=O)N1CCCC(NC(=O)[C@H](CCC2CCCCC2)NC(=O)c2ccc(CNC(=O)c3cnc4ccccn34)cc2)C1 (stereo partly shown) — remaining binding (cell-free assay; competition with immobilised ligand; 0.1 µM): 91%
CN(C)c1ncc(F)c(-c2cnn3ncccc23)n1 — remaining binding (binding; 1 µM): 100%
O=C(c1ccc(Nc2ncc(Cl)c(-c3cc4ccccc4s3)n2)cc1)N1CCC(N2CCCC2)CC1 — remaining binding (binding; competition with immobilised ligand; 1 µM): 90%
C=CC(=O)N1CCC(C(=O)NCC(=O)N2CCN(c3nc(-c4cnc(N)nc4C(F)F)nc(N4CCOCC4)n3)CC2)CC1 — remaining binding (binding; competition with immobilised ligand; 1 µM): 94%
CN1CCN(c2cnc3c(C4CCN(C(=O)c5ccc(OC(F)(F)F)cc5N)CC4)ncnc3c2)CC1 — remaining binding (cell-free assay; competition with immobilised ligand; 1 µM): 100%
CN(c1nccc(-c2cnn3ncccc23)n1)C1CC1 — remaining binding (binding; 1 µM): 100%
C[C@@H](c1cccc(C#N)c1)n1cc(Cl)cc(C(N)=O)c1=N — remaining binding (cell-free assay; competition with immobilised ligand; 1 µM): 95%
C[C@@H](c1ccc(-n2cnc3c(N)ncnc32)cc1)N1CCc2nn(C)c(Cc3ccccc3)c2C1=O — remaining binding (binding; competition with immobilised ligand; 0.1 µM): 66%
O=C(NCc1ncc(C(F)(F)F)cc1Cl)c1ccc2c(c1)C1(CCS(=O)(=O)CC1)[C@@H](C1CC1)N2S(=O)(=O)c1ccc(F)cc1 — remaining binding (cell-free assay; competition with immobilised ligand; 1 µM): 94%
c1cnn2ncc(-c3ccnc(N4CCC45COC5)n3)c2c1 — remaining binding (binding; 1 µM): 49%
